Data on 27 molecules can be found in paper PMC9753537 (ACS Omega, 2022).

The IC50 is the concentration needed to halve the response being measured. A lower IC50 goes with inhibition by little substance.

For this assay, the target named is urease (Canavalia ensiformis, UniProt P07374). The assay is described as follows: In vitro urease inhibition assay. The assay is classed as biochemical. In short, it runs like this: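 Enzyme preincubated with test compound in phosphate buffer (pH 6.8) for 10 min at 37 °C, then phenol and alkali reagents added. Absorbance read at 625 nm, with thiourea as the standard inhibitor. Percent inhibition calculated from absorbance, run in triplicate.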
urease, sequence (P07374 whole entry, looked up): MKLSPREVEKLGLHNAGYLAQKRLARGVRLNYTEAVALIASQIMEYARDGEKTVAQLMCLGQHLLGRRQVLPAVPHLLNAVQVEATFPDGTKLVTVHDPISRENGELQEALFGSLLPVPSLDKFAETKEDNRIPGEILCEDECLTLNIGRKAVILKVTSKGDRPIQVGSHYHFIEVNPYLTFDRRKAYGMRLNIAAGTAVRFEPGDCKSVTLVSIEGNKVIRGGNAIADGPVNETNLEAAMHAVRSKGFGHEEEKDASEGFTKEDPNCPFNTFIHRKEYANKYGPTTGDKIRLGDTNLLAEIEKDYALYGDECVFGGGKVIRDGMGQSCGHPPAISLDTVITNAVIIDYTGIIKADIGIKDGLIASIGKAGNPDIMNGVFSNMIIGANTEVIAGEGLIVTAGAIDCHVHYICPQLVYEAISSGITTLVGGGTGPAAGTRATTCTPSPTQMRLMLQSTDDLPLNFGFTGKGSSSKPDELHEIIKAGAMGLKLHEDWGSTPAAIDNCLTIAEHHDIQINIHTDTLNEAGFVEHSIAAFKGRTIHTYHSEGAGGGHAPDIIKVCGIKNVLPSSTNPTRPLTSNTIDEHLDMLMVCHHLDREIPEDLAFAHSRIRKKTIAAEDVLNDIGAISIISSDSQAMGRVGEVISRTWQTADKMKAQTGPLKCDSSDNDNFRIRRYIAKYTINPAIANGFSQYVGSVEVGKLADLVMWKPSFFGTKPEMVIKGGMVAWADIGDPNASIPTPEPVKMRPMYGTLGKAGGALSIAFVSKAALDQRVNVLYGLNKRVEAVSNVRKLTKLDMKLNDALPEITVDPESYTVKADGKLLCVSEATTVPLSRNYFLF
`COc1cc(C=NNC(=O)C(C)c2ccc(-c3ccccc3)c(F)c2)ccc1F` (stereo not drawn) [Compound 12, N′-(4-Fluoro-3-methoxybenzylidene)-2-(2-fluoro-[1,1′-biphenyl]-4-yl)propanehydrazide] came in with an IC50 of 56.1 ± 4.89 µM.
The figure for `COc1ccc(/C=N/NC(=O)C(C)c2ccc(-c3ccccc3)c(F)c2)c(Cl)c1OC` (stereo not drawn) [Compound 16, (E)-N′-(2-Chloro-3,4-dimethoxybenzylidene)-2-(2-fluoro-[1,1′-biphenyl]-4-yl)propanehydrazide] is 55.7 ± 3.82 µM; for `Cc1ccc(C=NNC(=O)C(C)c2ccc(-c3ccccc3)c(F)c2)s1` (stereo not drawn) [Compound 29, 2-(2-Fluoro-[1,1′-biphenyl]-4-yl)-N′-((5-methylthiophen-2-yl)methylene)propanehydrazide] it is 57.5 ± 4.27 µM; for `CC(C(=O)NN=Cc1cc([N+](=O)[O-])ccc1Cl)c1ccc(-c2ccccc2)c(F)c1` (stereo not drawn) [Compound 10, N′-(2-Chloro-5-nitrobenzylidene)-2-(2-fluoro-[1,1′-biphenyl]-4-yl)propanehydrazide] it is 50.7 ± 5.17 µM.
`COc1ccc(C=NNC(=O)C(C)c2ccc(-c3ccccc3)c(F)c2)c(OC)c1OC` (stereo not drawn) [Compound 9, 2-(2-Fluoro-[1,1′-biphenyl]-4-yl)-N′-(2,3,4-trimethoxybenzylidene)propanehydrazide] returned an IC50 of 55.8 ± 3.04 µM.
On to `CC(C(=O)NN=Cc1ccc(Br)cc1F)c1ccc(-c2ccccc2)c(F)c1` (stereo not drawn) [Compound 23, N′-(4-Bromo-2-fluorobenzylidene)-2-(2-fluoro-[1,1′-biphenyl]-4-yl)propanehydrazide], for which the concentration for half-maximal inhibition (IC50) was determined as 86.9 ± 8.71 µM.
Take `COc1cc(C=NNC(=O)C(C)c2ccc(-c3ccccc3)c(F)c2)ccc1Oc1ccccc1` (stereo not drawn) [Compound 18, 2-(2-Fluoro-[1,1′-biphenyl]-4-yl)-N′-(3-methoxy-4-phenoxybenzylidene)propanehydrazide]: half-maximal inhibition (IC50) was put at 26.5 ± 0.44 µM.
Molecule `CC(C(=O)NN=Cc1ccccc1[N+](=O)[O-])c1ccc(-c2ccccc2)c(F)c1` (stereo not drawn) [Compound 31, N′-(2-Nitrobenzylidene)-2-(2-fluoro-[1,1′-biphenyl]-4-yl)propanehydrazide] registered an IC50 of 28.1 ± 1.26 µM.
As to `COc1cccc(OC)c1C=NNC(=O)C(C)c1ccc(-c2ccccc2)c(F)c1` (stereo not drawn) [Compound 14, N′-(2,6-Dimethoxybenzylidene)-2-(2-fluoro-[1,1′-biphenyl]-4-yl)propanehydrazide], the 50% inhibitory concentration (IC50) was found to be 55.7 ± 3.71 µM.
With `CSc1ccc(C=NNC(=O)C(C)c2ccc(-c3ccccc3)c(F)c2)cc1` (stereo not drawn) [Compound 26, 2-(2-Fluoro-[1,1′-biphenyl]-4-yl)-N′-(4-(methylthio)benzylidene)propanehydrazide], the IC50 is 78 ± 7.63 µM.
Consider `COc1ccc(Br)cc1C=NNC(=O)C(C)c1ccc(-c2ccccc2)c(F)c1` (stereo not drawn) [Compound 8, N′-(5-Bromo-2-methoxybenzylidene)-2-(2-fluoro-[1,1′-biphenyl]-4-yl)propanehydrazide], for which the IC50 is 58.3 ± 3.34 µM.
The figure for `COc1ccc(C=NNC(=O)C(C)c2ccc(-c3ccccc3)c(F)c2)c(F)c1` (stereo not drawn) [Compound 21, N′-(2-Fluoro-4-methoxybenzylidene)-2-(2-fluoro-[1,1′-biphenyl]-4-yl)propanehydrazide] is 89.7 ± 8.35 µM.
For the molecule `CC(C(=O)N/N=C/c1ccc([N+](=O)[O-])cc1)c1ccc(-c2ccccc2)c(F)c1` (stereo not drawn) [Compound 15, (E)-2-(2-Fluoro-[1,1′-biphenyl]-4-yl)-N′-(4-nitrobenzylidene)propanehydrazide], it took 28.6 ± 1.73 µM to reach half-maximal inhibition (IC50).
The figure for `CC(C(=O)NN=Cc1ccc(O)c(Br)c1)c1ccc(-c2ccccc2)c(F)c1` (stereo not drawn) [Compound 27, N′-(3-Bromo-4-hydroxybenzylidene)-2-(2-fluoro-[1,1′-biphenyl]-4-yl)propanehydrazide] is 80 ± 8.61 µM.
Molecule `CC(C(=O)NN=Cc1ccc(Br)cc1)c1ccc(-c2ccccc2)c(F)c1` (stereo not drawn) [Compound 20, N′-(4-Bromobenzylidene)-2-(2-fluoro-[1,1′-biphenyl]-4-yl)propanehydrazide] had an IC50 of 58.8 ± 3.99 µM.
`CC(C(=O)NN=Cc1ccccc1N)c1ccc(-c2ccccc2)c(F)c1` (stereo not drawn) [Compound 6, N′-(2-Aminobenzylidene)-2-(2-fluoro-[1,1′-biphenyl]-4-yl)propanehydrazide] registered an IC50 of 53.7 ± 3.82 µM.
Molecule `COc1ccc(OC)c(C=NNC(=O)C(C)c2ccc(-c3ccccc3)c(F)c2)c1` (stereo not drawn) [Compound 24, N′-(2,5-Dimethoxybenzylidene)-2-(2-fluoro-[1,1′-biphenyl]-4-yl)propanehydrazide] came in with an IC50 of 79.2 ± 7.94 µM.
Next, `CCOc1ccc(C=NNC(=O)C(C)c2ccc(-c3ccccc3)c(F)c2)c(OC)c1` (stereo not drawn) [Compound 11, N′-(4-Ethoxy-2-methoxybenzylidene)-2-(2-fluoro-[1,1′-biphenyl]-4-yl)propanehydrazide]: 52.7 ± 3.56 µM; `CC(C(=O)NN=Cc1cccc([N+](=O)[O-])c1)c1ccc(-c2ccccc2)c(F)c1` (stereo not drawn) [Compound 7, 2-(2-Fluoro-[1,1′-biphenyl]-4-yl)-N′-(3-nitrobenzylidene)propanehydrazide]: 29.2 ± 1.12 µM; `CC(C(=O)NN=Cc1cccc2ccccc12)c1ccc(-c2ccccc2)c(F)c1` (stereo not drawn) [Compound 4, 2-(2-Fluoro-[1,1′-biphenyl]-4-yl)-N′-(naphthalen-1-ylmethylene)propanehydrazide]: 53.7 ± 3.81 µM.
Next, `CC(C(=O)NN=Cc1ccc(-c2ccccc2)c(F)c1)c1ccc(-c2ccccc2)c(F)c1` (stereo not drawn) [Compound 28, 2-(2-Fluoro-[1,1′-biphenyl]-4-yl)-N′-((2-fluoro-[1,1′-biphenyl]-4-yl)methylene)propanehydrazide]: 58.5 ± 4.28 µM; `COc1ccccc1C=NNC(=O)C(C)c1ccc(-c2ccccc2)c(F)c1` (stereo not drawn) [Compound 19, 2-(2-Fluoro-[1,1′-biphenyl]-4-yl)-N′-(2-methoxybenzylidene)propanehydrazide]: 55.7 ± 3.82 µM.
The figure for `COc1cc(C=NNC(=O)C(C)c2ccc(-c3ccccc3)c(F)c2)cc(OC)c1Br` (stereo not drawn) [Compound 22, N′-(4-Bromo-3,5-dimethoxybenzylidene)-2-(2-fluoro-[1,1′-biphenyl]-4-yl)propanehydrazide] is 90.7 ± 7.71 µM.
For the molecule `CC(C(=O)NN=Cc1cccc(O)c1O)c1ccc(-c2ccccc2)c(F)c1` (stereo not drawn) [Compound 30, N′-(2,3-Dihydroxybenzylidene)-2-(2-fluoro-[1,1′-biphenyl]-4-yl)propanehydrazide], it took 18.9 ± 0.61 µM to reach half-maximal inhibition (IC50).
Turning to `CC(C(=O)NN=Cc1ccc(O)c(O)c1O)c1ccc(-c2ccccc2)c(F)c1` (stereo not drawn) [Compound 5, 2-(2-Fluoro-[1,1′-biphenyl]-4-yl)-N′-(2,3,4-trihydroxybenzylidene)propanehydrazide], the IC50 stood at 25.1 ± 1.13 µM.
`CC(C(=O)NN=Cc1cccc(C(F)(F)F)c1)c1ccc(-c2ccccc2)c(F)c1` (stereo not drawn) [Compound 25, 2-(2-Fluoro-[1,1′-biphenyl]-4-yl)-N′-(3-(trifluoromethyl)benzylidene)propanehydrazide]: the IC50 came to 59.5 ± 4.28 µM.
Next, `CCOc1cc(C=NNC(=O)C(C)c2ccc(-c3ccccc3)c(F)c2)ccc1OC` (stereo not drawn) [Compound 13, N′-(3-Ethoxy-4-methoxybenzylidene)-2-(2-fluoro-[1,1′-biphenyl]-4-yl)propanehydrazide]: 81 ± 8.43 µM.
